Published values collected from several papers.
Each line is one published result; the experiments were not run side by side.
Target: Tyrosine-protein kinase ZAP-70 (ZAP70, Homo sapiens, UniProt P43403)
Sequence (P43403 1-619, as in one of the studies): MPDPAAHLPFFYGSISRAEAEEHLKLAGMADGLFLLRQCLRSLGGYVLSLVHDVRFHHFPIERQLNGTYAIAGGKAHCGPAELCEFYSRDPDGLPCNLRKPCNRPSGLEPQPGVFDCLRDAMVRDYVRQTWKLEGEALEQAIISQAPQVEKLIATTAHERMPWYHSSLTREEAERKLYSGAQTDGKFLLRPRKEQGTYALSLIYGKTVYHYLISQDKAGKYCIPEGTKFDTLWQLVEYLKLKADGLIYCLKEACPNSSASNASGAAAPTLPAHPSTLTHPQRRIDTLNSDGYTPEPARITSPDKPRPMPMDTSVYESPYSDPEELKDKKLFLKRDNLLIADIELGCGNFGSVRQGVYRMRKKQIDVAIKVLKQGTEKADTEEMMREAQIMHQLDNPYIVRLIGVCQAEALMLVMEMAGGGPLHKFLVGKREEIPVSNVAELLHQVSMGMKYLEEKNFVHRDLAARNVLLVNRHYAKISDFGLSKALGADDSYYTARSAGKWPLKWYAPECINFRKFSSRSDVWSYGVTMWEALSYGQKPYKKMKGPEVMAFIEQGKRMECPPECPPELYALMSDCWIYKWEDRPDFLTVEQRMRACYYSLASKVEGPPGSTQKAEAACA

C#Cc1n[nH]c2c(-c3cn(C(C)c4ccccn4)c(=O)[nH]c3=O)cc(F)cc12 (stereo not drawn) — inhibition (enzyme activity; inhibitor; 1 µM): 16.2%
Cn1cc(-c2cc(F)cc(N3CCn4c(cc5c4CCCC5)C3=O)c2CO)cc(Nc2ccc(N3CCN(C4COC4)CC3)cn2)c1=O — inhibition (enzyme activity; inhibitor; 0.1 µM): 16%
CC(C)(C)c1cc(C=C(C#N)C#N)cc(Br)c1O — remaining activity (enzyme activity; inhibitor; 0.5 µM): 91.6%
Cn1cncc1[C@@](O)(COc1ccc(C#N)cc1-c1ccc(OC(F)(F)F)cc1)c1ccc(C#N)cc1 — remaining binding (cell-free assay; competition with immobilised ligand; 1 µM): 100%
C[C@H](C(=O)N[C@H]1COc2ccccc2[C@@H]1S(C)(=O)=O)c1ccc(F)cc1 — inhibition (enzyme activity; inhibitor; 10 µM): 5%
O=C(Nc1cccnn1)N1CCN([C@@H]2CCOc3cc(C(F)(F)F)ccc32)CC1 — inhibition (enzyme activity; inhibitor; 20 µM): 1%
N#CC1(c2ccccn2)CCN(Cc2cc(C(=O)O)c(=O)n3ccccc23)CC1 — remaining binding (cell-free assay; competition with immobilised ligand; 1 µM): 100%
COc1cc(Nc2ncc(F)c(Nc3ccc4c(n3)NC(=O)C(C)(C)O4)n2)cc(OC)c1OC — inhibition (binding; 10 µM): 100%
O=c1[nH]c2ccccc2n1C1CCN(Cc2ccc(-c3[nH]c4cc5ncnc5cc4nc3-c3ccccc3)cc2)CC1 — remaining signal (cell-free assay; 0.5 µM): 97.3%
Cc1nn(C)cc1-c1nc2c(N3CCN(Cc4ccc(Cl)cc4)CC3)c(Cl)cnc2[nH]1 — remaining binding (binding; competition with immobilised ligand; 1 µM): 100%
COc1ncccc1-c1cnn2ccc(N3CCN(C(=O)OC(C)C)CC3)nc12 — remaining binding (binding; competition with immobilised ligand; 1 µM): 88%
Nc1ncc(-c2nc(N3CCOCC3)nc(N3CCOCC3)n2)c(C(F)F)n1 — remaining binding (binding; competition with immobilised ligand; 10 µM): 94%
Cn1cc(-c2cccc(N3CCc4c(sc5c4CC(C)(C)C5)C3=O)c2CO)cc(Nc2ccncn2)c1=O — inhibition (enzyme activity; inhibitor; 1 µM): 3%
Cc1ncc(C)n2nc(/C=C/c3nc(N4CCCC4)cc(N4CCOCC4)n3)nc12 — inhibition (enzyme activity; inhibitor; 10 µM): -6%
c1ccc(C(NCCNC(c2ccccc2)c2ccccc2)c2ccccc2)cc1 — inhibition (enzyme activity; inhibitor; 10 µM): 3%
